This note sets out measurements from ChEMBL document CHEMBL4387781, “Optimization of oxadiazole derivatives with a spirocyclic cyclohexane structure as novel GPR119 agonists” (Bioorg Med Chem Lett, 2019).

Tested on in one series: not listed separately
Briefly: Stability in rat liver microsomes assessed as parent compound remaining at 5 uM measured after 1 hr. Type of series: ADME, Microsome. The conditions noted are these: read-out: Stability. A digest of the protocol: (§1)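 Compound at 5 μM incubated 1 hour with human or rat liver microsomes (0.2 mg/mL); percent of parent remaining reported.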
As for `C[C@@H](O[C@H]1CC[C@@]2(CC1)CC(F)(F)CO2)c1nc(-c2cc(F)c(CS(C)(=O)=O)c(F)c2)no1`, the remaining at 1 h, 5 µM was 85%.

With `CC(O[C@H]1CC[C@]2(CCCO2)CC1)c1nc(-c2ccc(CS(C)(=O)=O)c(F)c2)no1` (stereo not given in full), the remaining at 1 h, 5 µM stood at 54%.

For the compound `CC(O[C@H]1CC[C@@]2(CC1)CC(C)(C)CCO2)c1nc(-c2ccc(CS(C)(=O)=O)c(F)c2)no1` (stereo not given in full), the remaining at 1 h, 5 µM was determined as 53%.

Take `CC(O[C@H]1CC[C@]2(CCCCO2)CC1)c1nc(-c2ccc(CS(C)(=O)=O)c(F)c2)no1` (stereo not given in full): the remaining at 1 h, 5 µM stood at 64%.

In the case of `CC(O[C@H]1CC[C@]2(CCC(C)(C)CO2)CC1)c1nc(-c2ccc(CS(C)(=O)=O)c(F)c2)no1` (stereo not given in full), the remaining at 1 h, 5 µM is 56%.

Another series deals with T1, Glucose-dependent insulinotropic receptor (Homo sapiens) (UniProt Q8TDV5).
T1 sequence (whole entry): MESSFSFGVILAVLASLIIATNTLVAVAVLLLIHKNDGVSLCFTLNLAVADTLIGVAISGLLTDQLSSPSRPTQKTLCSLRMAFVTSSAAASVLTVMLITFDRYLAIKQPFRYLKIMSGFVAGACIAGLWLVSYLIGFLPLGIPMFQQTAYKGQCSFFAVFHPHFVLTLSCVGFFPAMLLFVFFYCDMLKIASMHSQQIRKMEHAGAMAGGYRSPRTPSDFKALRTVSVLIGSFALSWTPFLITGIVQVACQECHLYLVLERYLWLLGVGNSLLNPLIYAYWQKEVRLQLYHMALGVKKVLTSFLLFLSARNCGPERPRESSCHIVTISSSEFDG
Briefly: Agonist activity at recombinant human GPR119 expressed in HEK293 cells assessed as increase in intracellular cAMP accumulation measured after 30 mins relative to oleoylethanolamide. The series is classed as functional, cell-based.
Settings: not given
Take `C[C@@H](O[C@H]1CC[C@@]2(CC1)CC(F)(F)CO2)c1nc(-c2cc(F)c(CS(C)(=O)=O)c(F)c2)no1`: the %max was found to be 116%.

Regarding `CC(O[C@H]1CC[C@]2(CCCO2)CC1)c1nc(-c2ccc(CS(C)(=O)=O)c(F)c2)no1` (stereo not given in full), the %max was 114%.

As to `CC(O[C@H]1CC[C@@]2(CC1)CC(C)(C)CCO2)c1nc(-c2ccc(CS(C)(=O)=O)c(F)c2)no1` (stereo not given in full), the %max amounted to 113%.

As to `CC(O[C@H]1CC[C@]2(CCCCO2)CC1)c1nc(-c2ccc(CS(C)(=O)=O)c(F)c2)no1` (stereo not given in full), the %max turned out to be 112%.

Turning to `CC(O[C@H]1CC[C@]2(CCC(C)(C)CO2)CC1)c1nc(-c2ccc(CS(C)(=O)=O)c(F)c2)no1` (stereo not given in full), the %max was 109%.

Tested on in the next series: not listed separately
Briefly: Stability in human liver microsomes assessed as parent compound remaining at 5 uM measured after 1 hr. Type of series: ADME, Microsome. The conditions noted are these: read-out: Stability. A digest of the protocol: as §1
For the compound `C[C@@H](O[C@H]1CC[C@@]2(CC1)CC(F)(F)CO2)c1nc(-c2cc(F)c(CS(C)(=O)=O)c(F)c2)no1`, the remaining at 1 h, 5 µM came out at 83%.

For `CC(O[C@H]1CC[C@]2(CCCO2)CC1)c1nc(-c2ccc(CS(C)(=O)=O)c(F)c2)no1` (stereo not given in full), the remaining at 1 h, 5 µM was 49%.

In the case of `CC(O[C@H]1CC[C@@]2(CC1)CC(C)(C)CCO2)c1nc(-c2ccc(CS(C)(=O)=O)c(F)c2)no1` (stereo not given in full), the remaining at 1 h, 5 µM was found to be 0%.

Turning to `CC(O[C@H]1CC[C@]2(CCCCO2)CC1)c1nc(-c2ccc(CS(C)(=O)=O)c(F)c2)no1` (stereo not given in full), the remaining at 1 h, 5 µM was found to be 39%.

For `CC(O[C@H]1CC[C@]2(CCC(C)(C)CO2)CC1)c1nc(-c2ccc(CS(C)(=O)=O)c(F)c2)no1` (stereo not given in full), the remaining at 1 h, 5 µM was found to be 0%.

The next series addresses T2, Glucose-dependent insulinotropic receptor (Homo sapiens, UniProt Q8TDV5).
T2 sequence (Q8TDV5 whole entry): T1 sequence (whole entry)
Briefly: Agonist activity at recombinant human GPR119 expressed in HEK293 cells assessed as increase in intracellular cAMP accumulation measured after 30 mins. The series is classed as functional, cell-based.
Settings: not given
For `C[C@@H](O[C@H]1CC[C@@]2(CC1)CC(F)(F)CO2)c1nc(-c2cc(F)c(CS(C)(=O)=O)c(F)c2)no1`, the EC50 was found to be 7 nM.

Regarding `CC(O[C@H]1CC[C@]2(CCCO2)CC1)c1nc(-c2ccc(CS(C)(=O)=O)c(F)c2)no1` (stereo not given in full), the EC50 came out at 720 nM.

In the case of `CC(O[C@H]1CC[C@@]2(CC1)CC(C)(C)CCO2)c1nc(-c2ccc(CS(C)(=O)=O)c(F)c2)no1` (stereo not given in full), the EC50 is 29 nM.

As for `CC(O[C@H]1CC[C@]2(CCCCO2)CC1)c1nc(-c2ccc(CS(C)(=O)=O)c(F)c2)no1` (stereo not given in full), the EC50 was found to be 86 nM.

Regarding `CC(O[C@H]1CC[C@]2(CCC(C)(C)CO2)CC1)c1nc(-c2ccc(CS(C)(=O)=O)c(F)c2)no1` (stereo not given in full), the EC50 turned out to be 25 nM.
